For experiment [1], the system named is HL-60. Kind of experiment: Induction of cell cycle arrest in human HL60 cells assessed as accumulation of cells at G2/M phase at EC50 by PI staining based flow cytometric analysis. The experiment is classed as functional. The conditions noted are these: TDE = time-dependent effect.
Experiment [2] relates to HL-60. Kind of experiment: Effect on human HL60 cells assessed as fold change in ZNF79 gene expression at 1.085 uM incubated for 6 hrs by microarray-based method. The format is functional.
For experiment [3], the system named is RS4-11. Description: Antitumor activity against human RS4:11 cells xenografted in NOD/SCID mouse assessed as increase in survival at 10 mg/kg, ip administrated 5 times per week. The experiment is classed as functional, organism-based. The method in brief:
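Ten million RS4;11 cells were injected into the tail vein of unconditioned NOD/SCID mice. Engraftment was tracked by flow cytometry of human versus mouse CD45 in ficoll-isolated blood. When human CD45+ cells reached ≥1.5% in half of the mice, animals were randomized (n=5 per group) to vehicle (1% PVP, 4% DMSO, 95% PBS) or 10 mg/kg ip, 5x per week until death. Groups were compared by Kaplan-Meier curves and log-rank test.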
For orientation: A xenograft is tissue or cells of one species grown in another, often human tumour cells in immunodeficient mice.

Experiment [4] relates to HL-60. Kind of experiment: Effect on human HL60 cells assessed as fold change in FOXJ2 gene expression at 1.085 uM incubated for 6 hrs by microarray-based method. The experiment is classed as functional. In outline: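 HL60 cells were treated in triplicate with 1.085 µM or vehicle for 6 h. Total RNA was extracted with on-column DNase treatment and profiled on expression arrays.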

In experiment [5] the test system is CCRF-CEM. Kind of experiment: Effect on human CEM cells assessed as increase in p53 protein expression at 300 nM incubated for 15 to 360 mins by Western blot analysis. The format is functional, cell-based. The method in brief: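 RS4;11, CEM and HL60 cells were exposed to 300 nM for 0, 15, 30, 60 and 360 min. Lysates were immunoblotted for β-tubulin and p53, with lamin B1 as loading control. Detection was by chemiluminescence.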
(In general: Immunoblotting shows a protein as a band on a membrane.)

In experiment [6] the test system is CCRF-CEM. Kind of experiment: Induction of apoptosis in human CEM cells at 300 nM incubated for 18 hrs by Annexin V-FITC/propidium iodide staining-based flow cytometric analysis. The format is functional, cell-based. The method in brief:
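CEM, HL60 or RS4;11 cells (5×10^5) treated with 300 nM or vehicle for 18 h. Stained with FITC-Annexin V in binding buffer for 15 min at 37 °C, then PI (5 μg/mL) for 3 min. Analyzed by flow cytometry.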
For orientation: In flow cytometry, cells or beads pass a laser one at a time.

The results in this text go back to ChEMBL document CHEMBL4359879, “Synthesis and evaluation of 2-carboxy indole derivatives as potent and selective anti-leukemic agents” (Eur J Med Chem, 2019).

Calls of active or inactive are those of the source. The calls are words filed in the database; no cut-off is given here.

In the case of `COC(=O)c1[nH]c2cc(OC)ccc2c1-c1ccc(C(F)(F)F)cc1`, the Activity entry in experiment [1] is “Tde”. Besides, the figures for the “fold change (FC)” value in experiment [2] and in experiment [4] were -1.88 and 1.62, respectively. Moreover, the outcome in experiment [3], in experiment [5] and in experiment [6] was Active.
